Screens: PubChem BioAssay, several laboratories
Most compounds without a hit are left out; they make up all but 3.4% or so of the library.
TRPML3 agonist – human mucolipin-3 channel agonism; Q8TDD5; HEK293 TRPML3-YFP, Fluo-8 calcium fluorescence; 100% = the carbachol control signal; activation, % at 3 µM; hit rate 0.29% among 220,000; AID 1448;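 active = activation above its plate's cutoff, the mean activation of the plate's test wells plus 3 SD, cut at about 12% in these data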;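 also: 0% = DMSO only wells and 100% = carbachol wells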
Target sequence (Q8TDD5 whole entry, looked up): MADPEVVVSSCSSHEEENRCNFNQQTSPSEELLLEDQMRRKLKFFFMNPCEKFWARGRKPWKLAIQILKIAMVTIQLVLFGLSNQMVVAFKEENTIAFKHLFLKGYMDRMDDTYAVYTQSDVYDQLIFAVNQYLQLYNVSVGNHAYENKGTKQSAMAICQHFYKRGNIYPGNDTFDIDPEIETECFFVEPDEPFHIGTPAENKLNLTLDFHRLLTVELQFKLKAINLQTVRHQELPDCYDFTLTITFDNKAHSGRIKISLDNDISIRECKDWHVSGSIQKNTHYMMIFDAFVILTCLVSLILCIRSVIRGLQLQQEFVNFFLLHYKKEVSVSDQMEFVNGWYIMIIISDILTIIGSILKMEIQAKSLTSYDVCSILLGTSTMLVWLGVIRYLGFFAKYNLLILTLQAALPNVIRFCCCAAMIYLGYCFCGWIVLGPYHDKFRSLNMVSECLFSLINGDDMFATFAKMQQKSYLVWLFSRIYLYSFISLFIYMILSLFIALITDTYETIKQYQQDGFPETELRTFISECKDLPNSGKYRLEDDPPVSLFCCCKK
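Material: HEK293 cells stably carrying human TRPML3-YFP; compound dosing: single dose, 3 µM final nominal compound, 0.3% DMSO final; incubation: 1-h 37 °C dye load, 5-s basal, 120-s post-compound reads; technique: Fluo-8 intracellular calcium fluorescence, excitation 470-495 nm, emission 515-575 nm; read-out basis: percent activation from peak-to-basal fluorescence ratio, scaled between DMSO and carbachol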
TAAR1 agonist – agonists of human TAAR1. Q96RJ0. CHO RD-HGA16 TAAR1, Fluo-8 calcium fluorescence; vehicle wells 0%, saturating PEA agonist 100%. activation, % at 3 µM. hit rate 0.99% among 360,000;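 active = activation above the mean activation of all test compounds in the run plus 3 SD, cut at about 38% in these data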
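Test system: RD-HGA16 (CHO) cells co-expressing Gα16 and hTAAR1 | Doses: Single dose, 3 µM | Schedule: 17-24 h seeding, 75 min 37 °C dye, 30 min RT | Evaluation: % activation from peak over basal fluorescence ratio, DMSO-to-PEA scaled | Technique: Kinetic Fluo-8 calcium fluorescence | Benchmarks: Low control DMSO, high control PEA (EC100)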
LANA-H2B inh – blocks KSHV LANA binding to histone H2A/H2B; cell-free LANA-H2A/H2B peptide, fluorescence polarization; inhibition, % (concentration not given with the values); hit rate 0.6% among 320,000; in the data active = inhibition mostly above about 10%, no sharp cut-off; inactive = mostly below about 6.7%
GPR7 antagonist – blocks human GPR7 receptor signaling. P48145. GPR7-expressing cells, fluorescence antagonist assay. inhibition, % at 4.4 µM. hit rate 1.1% among 290,000. AID 1861; in the data active = inhibition above about 16%, passing the limit was not always enough;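 also: cells stimulated with the agonist NPW; 0% = agonist with vehicle and 100% = vehicle without agonist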
TRPN1 ag – activates the zebrafish TRPN1 channel; HEK293 zebrafish TRPN1-YFP, Fluo-8 calcium fluorescence; 100% = response to 87 µM carbachol; activation, % at 3 µM; hit rate 0.18% among 220,000; AID 1424;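 active = activation above its plate's cutoff, the mean activation of test wells on that plate plus 3 SD, cut at about 19% in these data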;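 also: 0% = DMSO alone and 100% = 87 µM carbachol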
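Assay system: Zebrafish TRPN1-YFP in HEK293 cells | Incubation: Dye loading 1 h at 37 °C, then 30 min room temperature | Measured by: Kinetic Fluo-8 fluorescence, ex 470-495, em 515-575 nm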
TAAR1 antagonist – human TAAR1 antagonism; Q96RJ0; CHO RD-HGA16 TAAR1, Fluo-8 calcium fluorescence, antagonist; inhibition, % at 3 µM; hit rate 1.5% among 360,000;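 active = inhibition above a per-plate cutoff, the mean inhibition of test compounds on that plate plus 3 SD, cut at about 49% in these data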;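 also: 0% = DMSO plus EC80 beta-PEA response and 100% = DMSO alone without agonist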
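Material: RD-HGA16 CHO cells with stable hTAAR1 and Gα16; Dosing: single nominal final test compound concentration of 3 µM; Schedule: seeding 17-24 h prior, 75-min 37 °C, 30-min RT dye loading; Detection: kinetic Fluo-8 calcium fluorescence measurement; Measure: % inhibition from peak post-agonist over basal fluorescence ratio; Benchmarks: vehicle and agonist controls.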
nonsel antag count – nonselective antagonism, TAAR1 counter-screen. shares compounds with TAAR1 antagonist. counterscreen cell line, calcium fluorescence, antagonist mode. inhibition, % at 3 µM. hit rate 77% among 2,400; in the data active = inhibition above about 22%;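 also: CHO-Ga16 host cells stimulated with ATP at an EC80 level; 0% = agonist EC80 plus vehicle and 100% = vehicle without agonist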
TAAR1 antag conf – confirmation of human TAAR1 antagonists; shares compounds with TAAR1 antagonist; TAAR1-expressing cells, fluorescence antagonist read-out; inhibition, % at 3 µM; hit rate 40% among 2,400; in the data active = inhibition above about 49%;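 also: CHO-Ga16 host cells challenged with agonist PEA near its EC80; 0% = agonist at EC80 plus vehicle and 100% = vehicle with no agonist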
Ga16 nonsel ag – nonselective Ga16 agonism, counter-screen; hit rate 18% among 2,400; shares compounds with TAAR1 antagonist; activation, % at 3 µM; Ga16-expressing cells, calcium fluorescence, agonist counterscreen; AID 651953; in the data active = activation above about 12%;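 also: 0% = vehicle wells and 100% = saturating stimulus response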
TAAR1 ag counter – activates human TAAR1 in antagonist counter-screen; shares compounds with TAAR1 antagonist; hTAAR1 cell line, fluorescence activation, agonist mode; activation, % at 3 µM; hit rate 2% among 2,400; in the data active = activation above about 37%;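 also: CHO cells stably expressing TAAR1 with calcium dye readout; 0% = DMSO vehicle and 100% = full agonist response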
* = called active by the depositor.

What do the screens show for `CCOC(=O)CNC(=O)C12CC3CC(C1)CC(c1ccc(C)cc1)(C3)C2`?
TRPML3 agonist: 0; TAAR1 agonist: 2; LANA-H2B inh: -2; GPR7 antagonist: 1; TRPN1 ag: -1; TAAR1 antagonist: -12

Results for CC(C)c1[nH]nc2c1C(c1cccc(C(F)(F)F)c1)N(c1ccccc1)C2=O (centres undefined) ?
TAAR1 agonist: 0; TAAR1 antagonist: -63

How did CN(CC/C=C1/c2ccccc2CSc2ccccc21)CCCO do in these assays?
TRPML3 agonist: 1; TAAR1 agonist: 4; LANA-H2B inh: 1; GPR7 antagonist: 1; TRPN1 ag: 1; TAAR1 antagonist: -6

How did CC(C)N(Cc1ccccc1)S(=O)(=O)c1n[nH]c(C(C)(C)C)n1 do in these assays?
TAAR1 agonist: 0; TAAR1 antagonist: -20

What do the screens show for `CCN(C[C@H]1N[C@@](Cc2ccccc2)(C(=O)OC)[C@H]2C(=O)N(C)C(=O)[C@@H]12)S(=O)(=O)c1ccc(OC(F)(F)F)cc1`?
TAAR1 agonist: 12; LANA-H2B inh: -1; TAAR1 antagonist: 64*; nonsel antag count: 26*; TAAR1 antag conf: 42; Ga16 nonsel ag: 7; TAAR1 ag counter: 4

How did O=C(Nc1cccc(Cl)c1Cl)c1ccc(-c2ccccc2)cc1 do in these assays?
TRPML3 agonist: 1; TAAR1 agonist: 15; LANA-H2B inh: 2; GPR7 antagonist: -13; TRPN1 ag: 0; TAAR1 antagonist: 60*; nonsel antag count: 35*; TAAR1 antag conf: 90*; Ga16 nonsel ag: 9; TAAR1 ag counter: 12

How did N#Cc1cc(F)cc(OCCCN2CCC(C(O)(c3ccccc3)c3ccccc3)CC2)c1 do in these assays?
TAAR1 agonist: 24; TAAR1 antagonist: 33

Results for CCO[C@@H]1OC(C(=O)O)=C[C@H](c2cn(C(C)=O)c3ccccc23)[C@H]1CCCO ?
TAAR1 agonist: 14; LANA-H2B inh: -1; TAAR1 antagonist: 0

What do the screens show for `CN1CCN(CCCNC(=O)c2ccc(CSCc3cccc(Cl)c3)o2)CC1`?
TRPML3 agonist: 1; TAAR1 agonist: 11; LANA-H2B inh: 2; GPR7 antagonist: -10; TRPN1 ag: 0; TAAR1 antagonist: -14

Results for CN(Cc1ccccc1)C(=O)c1cccc(NC(=O)Cc2cccc(NC(=O)C3CCN(C(=O)CCc4ccccc4)CC3)c2)c1 ?
TAAR1 agonist: 6; TAAR1 antagonist: -3

What do the screens show for `Cc1ccccc1NC(=O)CCN1CCCC1`?
TRPML3 agonist: 1; TAAR1 agonist: 6; LANA-H2B inh: 0; GPR7 antagonist: -1; TRPN1 ag: 0; TAAR1 antagonist: -25

How did COC(=O)c1ccccc1NC(=O)CSc1nnnn1-c1ccc(C)cc1C do in these assays?
TRPML3 agonist: 0; TAAR1 agonist: 14; LANA-H2B inh: 0; GPR7 antagonist: 12; TRPN1 ag: -1; TAAR1 antagonist: 50*; nonsel antag count: 30*; TAAR1 antag conf: 32; Ga16 nonsel ag: 4; TAAR1 ag counter: 3

Results for O=C(COc1ccccc1C(=O)O)Nc1ccc(SC(F)F)cc1 ?
TRPML3 agonist: 0; TAAR1 agonist: 1; LANA-H2B inh: -3; GPR7 antagonist: 19; TRPN1 ag: 0; TAAR1 antagonist: -13

How did O=C(Cc1c[nH]c2ccccc12)Nc1ccc(Nc2cccnc2)c(-c2cc(F)cc(F)c2)c1 do in these assays?
TAAR1 agonist: 18; TAAR1 antagonist: 89*; nonsel antag count: 36*; TAAR1 antag conf: 57*; Ga16 nonsel ag: 14*; TAAR1 ag counter: 15

What do the screens show for `O=C(NCc1ccccc1)C1=C[C@H](c2ccc3c(c2)OCO3)C[C@H](OCc2ccc(CO)cc2)O1`?
TAAR1 agonist: 10; LANA-H2B inh: -2; TAAR1 antagonist: 59*; nonsel antag count: 25*; TAAR1 antag conf: 32; Ga16 nonsel ag: 3; TAAR1 ag counter: 3

What do the screens show for `COC(=O)C1=C(C)N(Cc2cccc(C(F)(F)F)c2)C(=NCc2ccc(OC)cc2)NC1c1ccc(F)cc1` (centres undefined)?
TAAR1 agonist: 31; TAAR1 antagonist: 53*; nonsel antag count: 41*; TAAR1 antag conf: 33; Ga16 nonsel ag: 15*; TAAR1 ag counter: 30

How did Nn1c(COc2ccccc2F)nnc1SCC(=O)NC1CCS(=O)(=O)C1 (centres undefined) do in these assays?
TAAR1 agonist: 0; LANA-H2B inh: 1; TAAR1 antagonist: -12

Results for COc1cccc2c1Oc1ncccc1N(C(=O)CCC(=O)NCc1ccccc1)C2 ?
TAAR1 agonist: 5; LANA-H2B inh: -4; GPR7 antagonist: 12; TAAR1 antagonist: -16

How did O=S(=O)(c1ccccc1Br)N(Cc1ccccc1)CC(O)COCc1ccccc1 (centres undefined) do in these assays?
TAAR1 agonist: 5; TAAR1 antagonist: 59*; nonsel antag count: 13; TAAR1 antag conf: 18; Ga16 nonsel ag: 3; TAAR1 ag counter: 6

What do the screens show for `O=C(Nc1cccc(S(=O)(=O)N2CCCCCC2)c1)c1cc(=O)c2ccccc2o1`?
TRPML3 agonist: 1; TAAR1 agonist: 13; LANA-H2B inh: 6; GPR7 antagonist: -8; TRPN1 ag: 1; TAAR1 antagonist: 79*; nonsel antag count: 42*; TAAR1 antag conf: 57*; Ga16 nonsel ag: 15*; TAAR1 ag counter: 13

Results for CCC(=O)Nc1cccc(-c2nnc(-c3ccccc3)o2)c1 ?
TAAR1 agonist: 7; LANA-H2B inh: -3; TAAR1 antagonist: 12

How did NC(=O)c1nsc(C(=O)N(c2ccc(F)cc2)C(C(=O)NCC2CCCO2)c2ccc3ncccc3c2)c1N (centres undefined) do in these assays?
TAAR1 agonist: 13; LANA-H2B inh: -4; GPR7 antagonist: -9; TAAR1 antagonist: 49*; nonsel antag count: 25*; TAAR1 antag conf: 33; Ga16 nonsel ag: 6; TAAR1 ag counter: 6

How did Cc1cc(NC(=O)C(C)Oc2ccccc2)no1 (centres undefined) do in these assays?
TAAR1 agonist: 5; LANA-H2B inh: -3; GPR7 antagonist: -3; TAAR1 antagonist: -11

How did O=C1CCCN1CCCNS(=O)(=O)c1cccs1 do in these assays?
TAAR1 agonist: 17; LANA-H2B inh: -6; TAAR1 antagonist: -9
